One series has as its system RAW264.7. Kind of series: Cytotoxicity against mouse RAW264.7 cells assessed as cell viability at 1 to 5 uM incubated for 24 hrs by MTS assay. Type of series: cell-based. The settings on record: raw264.7, 24 h. A digest of the protocol:
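RAW264.7 macrophages (passage 5–16) were grown in DMEM GlutaMAX with 10% FBS at 37 °C and 5% CO₂, then seeded at 25,000 cells/cm². The next day, medium was replaced with inhibitor-containing medium for 24 h at 37 °C. MTS reagent was added for 2 h at 37 °C in the dark. Absorbance was read at 490 nm and expressed as % of control.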
On the technique in general: Formazan colour is commonly taken as a measure of viable cells.

The target of series [1] is Histone deacetylase 3/Nuclear receptor corepressor 2 (HDAC3/NCoR2) (Homo sapiens, UniProt O15379). As to the kind of experiment: Inhibition of human recombinant C-terminal His-tagged HDAC3/NCOR2 using Boc-Lys-(epsilon-Ac)-AMC as fluorogenic substrate incubated for 90 mins by fluorescence based assay. In kind it is protein-complex assay.
Sequence of Histone deacetylase 3/Nuclear receptor corepressor 2 (HDAC3/NCoR2) (O15379 whole entry): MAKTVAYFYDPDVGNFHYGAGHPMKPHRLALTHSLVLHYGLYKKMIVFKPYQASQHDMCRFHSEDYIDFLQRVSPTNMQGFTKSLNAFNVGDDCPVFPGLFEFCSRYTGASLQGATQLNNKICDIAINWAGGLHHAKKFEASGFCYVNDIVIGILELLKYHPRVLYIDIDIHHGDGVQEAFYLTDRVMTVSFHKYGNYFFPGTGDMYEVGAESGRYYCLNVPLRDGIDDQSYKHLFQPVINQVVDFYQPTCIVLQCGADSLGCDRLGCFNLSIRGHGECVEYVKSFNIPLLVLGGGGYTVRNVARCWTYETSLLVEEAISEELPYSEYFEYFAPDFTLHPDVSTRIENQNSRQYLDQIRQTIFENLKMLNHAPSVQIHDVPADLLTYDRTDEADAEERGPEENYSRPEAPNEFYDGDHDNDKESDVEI
Sequence of Histone deacetylase 3/Nuclear receptor corepressor 2 (HDAC3/NCoR2) (Q9Y618 whole entry, further chain): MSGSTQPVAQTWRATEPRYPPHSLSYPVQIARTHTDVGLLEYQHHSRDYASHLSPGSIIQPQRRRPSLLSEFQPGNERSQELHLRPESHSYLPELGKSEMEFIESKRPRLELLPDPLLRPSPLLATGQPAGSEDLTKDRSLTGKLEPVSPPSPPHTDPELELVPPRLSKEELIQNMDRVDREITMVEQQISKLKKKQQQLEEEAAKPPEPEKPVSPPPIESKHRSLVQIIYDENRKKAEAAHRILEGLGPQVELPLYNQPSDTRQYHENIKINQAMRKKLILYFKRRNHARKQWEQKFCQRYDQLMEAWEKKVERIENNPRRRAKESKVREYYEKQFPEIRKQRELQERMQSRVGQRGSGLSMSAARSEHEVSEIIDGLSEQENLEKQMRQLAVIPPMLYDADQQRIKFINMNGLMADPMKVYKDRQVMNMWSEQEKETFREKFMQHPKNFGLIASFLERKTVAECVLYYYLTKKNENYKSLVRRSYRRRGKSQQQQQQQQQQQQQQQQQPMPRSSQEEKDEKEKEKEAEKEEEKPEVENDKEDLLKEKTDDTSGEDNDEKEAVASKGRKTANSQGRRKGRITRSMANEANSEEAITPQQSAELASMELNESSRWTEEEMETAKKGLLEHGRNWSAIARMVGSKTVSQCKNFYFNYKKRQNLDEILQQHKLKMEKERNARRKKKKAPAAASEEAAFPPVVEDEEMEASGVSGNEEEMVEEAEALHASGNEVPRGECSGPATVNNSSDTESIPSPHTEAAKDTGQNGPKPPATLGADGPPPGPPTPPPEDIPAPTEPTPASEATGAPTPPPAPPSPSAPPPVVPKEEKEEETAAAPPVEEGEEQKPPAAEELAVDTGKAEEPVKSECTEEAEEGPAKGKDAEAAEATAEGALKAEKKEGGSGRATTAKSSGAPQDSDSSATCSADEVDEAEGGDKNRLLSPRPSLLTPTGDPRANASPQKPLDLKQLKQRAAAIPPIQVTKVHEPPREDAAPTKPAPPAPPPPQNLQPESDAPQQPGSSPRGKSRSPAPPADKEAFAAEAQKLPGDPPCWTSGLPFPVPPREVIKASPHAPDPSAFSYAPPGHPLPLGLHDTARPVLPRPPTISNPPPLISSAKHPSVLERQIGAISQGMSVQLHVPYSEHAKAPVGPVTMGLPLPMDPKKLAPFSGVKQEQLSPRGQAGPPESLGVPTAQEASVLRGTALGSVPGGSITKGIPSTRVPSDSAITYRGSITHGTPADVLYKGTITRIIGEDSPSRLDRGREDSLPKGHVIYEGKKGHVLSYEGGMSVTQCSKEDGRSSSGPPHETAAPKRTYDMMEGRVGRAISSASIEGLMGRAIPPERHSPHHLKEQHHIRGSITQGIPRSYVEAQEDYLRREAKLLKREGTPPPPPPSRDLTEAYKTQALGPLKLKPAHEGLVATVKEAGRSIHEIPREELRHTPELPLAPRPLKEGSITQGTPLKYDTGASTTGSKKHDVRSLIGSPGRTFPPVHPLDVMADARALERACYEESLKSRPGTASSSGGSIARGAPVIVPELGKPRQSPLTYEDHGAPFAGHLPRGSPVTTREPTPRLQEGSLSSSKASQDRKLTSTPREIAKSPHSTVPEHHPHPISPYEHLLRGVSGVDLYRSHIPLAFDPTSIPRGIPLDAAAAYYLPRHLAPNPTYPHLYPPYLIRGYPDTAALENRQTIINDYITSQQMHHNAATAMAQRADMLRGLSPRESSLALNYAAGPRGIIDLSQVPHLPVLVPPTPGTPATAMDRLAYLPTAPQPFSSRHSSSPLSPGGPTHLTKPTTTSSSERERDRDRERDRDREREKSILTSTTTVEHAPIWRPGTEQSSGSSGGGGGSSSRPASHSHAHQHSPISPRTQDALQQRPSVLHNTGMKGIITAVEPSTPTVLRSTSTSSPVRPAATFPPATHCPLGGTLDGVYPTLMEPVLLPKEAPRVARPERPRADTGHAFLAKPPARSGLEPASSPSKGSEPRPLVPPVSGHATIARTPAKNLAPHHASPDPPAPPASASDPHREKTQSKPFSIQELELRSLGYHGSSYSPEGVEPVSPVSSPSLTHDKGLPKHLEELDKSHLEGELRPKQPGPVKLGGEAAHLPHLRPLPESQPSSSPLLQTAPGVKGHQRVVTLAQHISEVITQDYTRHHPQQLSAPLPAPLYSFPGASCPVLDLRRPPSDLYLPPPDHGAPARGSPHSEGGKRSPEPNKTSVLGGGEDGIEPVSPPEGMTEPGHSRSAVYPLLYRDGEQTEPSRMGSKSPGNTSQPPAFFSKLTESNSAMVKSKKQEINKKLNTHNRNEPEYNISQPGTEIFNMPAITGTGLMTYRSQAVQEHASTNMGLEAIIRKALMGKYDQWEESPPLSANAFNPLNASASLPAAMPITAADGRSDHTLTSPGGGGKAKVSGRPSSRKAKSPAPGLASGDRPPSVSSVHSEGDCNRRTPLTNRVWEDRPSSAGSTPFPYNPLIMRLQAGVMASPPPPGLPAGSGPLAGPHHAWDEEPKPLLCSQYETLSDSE
A further series deals with Histone deacetylase 1 (Homo sapiens, UniProt Q13547). As to the kind of experiment: Inhibition of human recombinant C-terminal His/FLAG-tagged HDAC1 using Boc-Lys-(epsilon-Ac)-AMC as fluorogenic substrate incubated for 90 mins by fluorescence based assay.
Sequence of Histone deacetylase 1 (Q13547 whole entry): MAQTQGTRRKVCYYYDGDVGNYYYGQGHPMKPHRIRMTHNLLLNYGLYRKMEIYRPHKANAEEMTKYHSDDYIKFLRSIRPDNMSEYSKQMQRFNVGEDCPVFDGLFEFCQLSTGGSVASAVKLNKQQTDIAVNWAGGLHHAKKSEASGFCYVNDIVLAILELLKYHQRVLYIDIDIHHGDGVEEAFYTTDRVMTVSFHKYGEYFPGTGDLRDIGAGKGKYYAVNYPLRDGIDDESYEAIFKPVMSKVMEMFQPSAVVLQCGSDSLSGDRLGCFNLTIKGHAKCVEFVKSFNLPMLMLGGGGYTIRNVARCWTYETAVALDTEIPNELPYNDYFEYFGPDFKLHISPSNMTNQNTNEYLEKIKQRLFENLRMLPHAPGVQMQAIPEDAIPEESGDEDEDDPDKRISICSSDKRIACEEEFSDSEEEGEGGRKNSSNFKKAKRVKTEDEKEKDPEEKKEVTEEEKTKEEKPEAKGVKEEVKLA
Another series has as its target Histone deacetylase 2 (Homo sapiens, UniProt Q92769). Kind of series: Inhibition of human recombinant C-terminal FLAG-tagged HDAC2 using Boc-Lys-(epsilon-Ac)-AMC as fluorogenic substrate incubated for 90 mins by fluorescence based assay.
Series [2] addresses T1, Histone deacetylase 1/2 (Mus musculus) (UniProt O09106+P70288). As to the kind of experiment: Inhibition of HDAC1/2 in LPS/IFNgamma-stimulated mouse RAW264.7 cells assessed as upregulation of iNOS gene expression at 1 to 5 uM pretreated for 16 hrs followed by LPS stimulation and measured after 4 hrs by RT-qPCR analysis. Type of series: cell-based. A digest of the protocol:
(§1)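 RAW264.7 cells were treated with inhibitor for 20 h in total, with LPS/IFNγ added for the final 4 h; vehicle was a proportional DMSO dilution. Cells were washed twice with DPBS, total RNA was isolated, and IL10, iNOS, IL6 and TNFα transcripts were quantified by RT-qPCR relative to vehicle. Mean ± SD of 2–3 independent experiments.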
In general terms: Real-time PCR tracks product formation cycle by cycle.

The target in series [3] is T1, Histone deacetylase 1/2 (Mus musculus). As to the kind of experiment: Inhibition of HDAC1/2 in LPS/IFNgamma-stimulated mouse RAW264.7 cells assessed as upregulation of IL-6 gene expression at 1 to 5 uM pretreated for 16 hrs followed by LPS stimulation and measured after 4 hrs by RT-qPCR analysis. Type of series: cell-based. A digest of the protocol:
as §1

The target of series [4] is Histone deacetylase 1 (Mus musculus) (UniProt O09106). As to the kind of experiment: Inhibition of HDAC1 in LPS/IFNgamma-stimulated mouse RAW blue cells assessed as upregulation of NFkappaB transcriptional activity by measuring increase in SEAP activity at 1 to 5 uM pretreated for 16 hrs followed by LPS stimulation and measured after 4 hrs by quanti blue reagent-based reporter gene assay. A digest of the protocol: (§2)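 NF-κB SEAP reporter assay in RAW264.7-derived RAW-Blue cells (passage 4–14), seeded at about 550,000 cells/mL. Cells were pre-incubated with inhibitor for 16 h, then stimulated with 10 ng/mL LPS/IFNγ for 4 h. Supernatant was mixed 1:9 into QUANTI-Blue and incubated 3 h at 37 °C; absorbance was read at 650 nm as % of control. Mean ± SD of 3 independent experiments.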
Sequence of Histone deacetylase 1 (Mus musculus) (O09106 whole entry): as the sequence (Q13547 whole entry) above, with R8K, D399E, E424D counted along it
Background: Reporter assays use an easily measured gene product as a stand-in for the process of interest.

In series [5] the target is T1, Histone deacetylase 1/2 (Mus musculus). As to the kind of experiment: Inhibition of HDAC1/2 in LPS/IFNgamma-stimulated mouse RAW264.7 cells assessed as upregulation of IL-10 gene expression at 1 to 5 uM pretreated for 16 hrs followed by LPS stimulation and measured after 4 hrs by RT-qPCR analysis. Type of series: cell-based. In short, it runs like this: as §1
The target is the same in series [6]. Kind of series: Inhibition of HDAC1/2 in LPS/IFNgamma-stimulated mouse RAW264.7 cells assessed as upregulation of TNF-alpha gene expression at 1 to 5 uM pretreated for 16 hrs followed by LPS stimulation and measured after 4 hrs by RT-qPCR analysis. Type of series: cell-based. A digest of the protocol: as §1
Series [7] shares this target. As to the kind of experiment: Inhibition of HDAC1/2 in LPS/IFNgamma-stimulated mouse RAW264.7 cells assessed as upregulation of IL-10 gene expression at pretreated for 16 hrs followed by LPS stimulation and measured after 4 hrs by RT-qPCR analysis. In kind it is cell-based. In short, it runs like this: as §1
The target is the same in series [8]. Kind of series: Inhibition of HDAC1/2 in LPS/IFNgamma-stimulated mouse RAW264.7 cells assessed as upregulation of TNF-alpha gene expression at pretreated for 16 hrs followed by LPS stimulation and measured after 4 hrs by RT-qPCR analysis. In kind it is cell-based. A digest of the protocol: as §1
Series [9] has the same target. Kind of series: Inhibition of HDAC1/2 in LPS/IFNgamma-stimulated mouse RAW264.7 cells assessed as upregulation of iNOS gene expression at pretreated for 16 hrs followed by LPS stimulation and measured after 4 hrs by RT-qPCR analysis. In kind it is cell-based. In short, it runs like this:
as §1

For series [10], the species on record is Homo sapiens. As to the kind of experiment: Selectivity ratio of IC50 for human recombinant C-terminal His-tagged HDAC3/NCOR2 to IC50 for human recombinant C-terminal FLAG-tagged HDAC2. A digest of the protocol:
(§3)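 Fluorogenic assay using human recombinant HDAC1 (FLAG/His), HDAC2 (FLAG) or HDAC3/NcoR2 (His) in pH 8.0 Tris buffer with NaCl, KCl, MgCl₂, 0.01% Triton-X and 1 mg/mL BSA. Enzyme, inhibitor dilutions and Boc-Lys(ε-Ac)-AMC were incubated 90 min at 37 °C. Trypsin/200 μM vorinostat stop solution was added for 30 min, then fluorescence read (ex 370/em 460 nm). IC50s came from curve fits; the ratio is HDAC3 IC50 over HDAC2 or HDAC1 IC50.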

Series [11] has as its target T1, Histone deacetylase 1/2 (Mus musculus). As to the kind of experiment: Inhibition of HDAC1/2 in LPS/IFNgamma-stimulated mouse RAW264.7 cells assessed as upregulation of IL-6 gene expression at pretreated for 16 hrs followed by LPS stimulation and measured after 4 hrs by RT-qPCR analysis. In kind it is cell-based. In short, it runs like this: as §1
The species named for series [12] is Homo sapiens. Kind of series: Selectivity ratio of IC50 for human recombinant C-terminal His-tagged HDAC3/NCOR2 to IC50 for human recombinant C-terminal His/FLAG-tagged HDAC1. A digest of the protocol: as §3
Series [13] deals with T2, Histone deacetylase 3 (Mus musculus) (UniProt O88895).
T2 sequence (whole entry): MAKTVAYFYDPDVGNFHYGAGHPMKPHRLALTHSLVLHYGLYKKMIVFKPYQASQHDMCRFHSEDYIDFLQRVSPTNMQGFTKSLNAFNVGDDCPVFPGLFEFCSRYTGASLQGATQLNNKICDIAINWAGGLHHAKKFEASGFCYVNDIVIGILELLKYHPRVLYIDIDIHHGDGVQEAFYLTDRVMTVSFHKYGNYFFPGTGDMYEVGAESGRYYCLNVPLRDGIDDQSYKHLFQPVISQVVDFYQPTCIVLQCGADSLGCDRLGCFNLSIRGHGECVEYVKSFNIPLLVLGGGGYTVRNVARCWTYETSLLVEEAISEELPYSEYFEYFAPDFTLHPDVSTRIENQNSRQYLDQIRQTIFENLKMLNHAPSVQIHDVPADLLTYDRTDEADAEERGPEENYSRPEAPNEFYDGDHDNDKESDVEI
As to the kind of experiment: Inhibition of HDAC3 in LPS/IFNgamma-stimulated mouse RAW blue cells assessed as NFkappaB transcriptional activity measured as SEAP activity at 1 to 5 uM pretreated for 16 hrs followed by LPS stimulation and measured after 4 hrs by quanti blue reagent-based reporter gene assay. A digest of the protocol: as §2

Series [14] concerns the target T2, Histone deacetylase 3 (Mus musculus). As to the kind of experiment: Inhibition of HDAC3 in LPS/IFNgamma-stimulated mouse RAW264.7 cells assessed as IL-6 gene expression at 1 uM pretreated for 16 hrs followed by LPS stimulation and measured after 4 hrs by RT-qPCR analysis. Type of series: cell-based. A digest of the protocol:
as §1

Series [15] shares this target. Kind of series: Inhibition of HDAC3 in LPS/IFNgamma-stimulated mouse RAW264.7 cells assessed as IL-10 gene expression at 1 uM pretreated for 16 hrs followed by LPS stimulation and measured after 4 hrs by RT-qPCR analysis. Type of series: cell-based. In short, it runs like this:
as §1

Series [16] has the same target. Kind of series: Inhibition of HDAC3 in LPS/IFNgamma-stimulated mouse RAW264.7 cells assessed as TNF-alpha gene expression at 1 uM pretreated for 16 hrs followed by LPS stimulation and measured after 4 hrs by RT-qPCR analysis. In kind it is cell-based. A digest of the protocol:
as §1

Series [17] has the same target. As to the kind of experiment: Inhibition of HDAC3 in LPS/IFNgamma-stimulated mouse RAW264.7 cells assessed as iNOS gene expression at 1 uM pretreated for 16 hrs followed by LPS stimulation and measured after 4 hrs by RT-qPCR analysis. In kind it is cell-based. In short, it runs like this:
as §1

Molecules are shown by their SMILES. The source made the active and inactive calls. No cut-off for these calls is given here.

Sequence of Histone deacetylase 2 (Q92769 whole entry): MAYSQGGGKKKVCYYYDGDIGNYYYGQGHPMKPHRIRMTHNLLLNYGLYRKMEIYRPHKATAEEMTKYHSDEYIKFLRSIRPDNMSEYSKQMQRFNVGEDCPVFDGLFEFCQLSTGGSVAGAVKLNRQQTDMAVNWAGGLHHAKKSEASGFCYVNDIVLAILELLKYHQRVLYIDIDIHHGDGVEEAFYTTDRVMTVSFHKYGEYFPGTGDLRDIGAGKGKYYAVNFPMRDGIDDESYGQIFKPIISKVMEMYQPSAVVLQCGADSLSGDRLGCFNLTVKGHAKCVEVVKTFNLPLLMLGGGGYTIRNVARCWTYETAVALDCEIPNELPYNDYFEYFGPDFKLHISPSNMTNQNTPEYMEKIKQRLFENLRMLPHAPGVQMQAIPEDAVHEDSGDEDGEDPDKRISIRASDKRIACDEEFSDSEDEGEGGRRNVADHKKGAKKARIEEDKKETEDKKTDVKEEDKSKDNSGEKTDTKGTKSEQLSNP
T1 sequence (O09106 whole entry, looked up): as the sequence (Q13547 whole entry) above, with R8K, D399E, E424D counted along it
T1 sequence (P70288 whole entry, looked up): as the sequence (Q92769 whole entry) above, with V289A, T477P, T480A counted along it

Turning to `Nc1ccccc1NC(=O)CCCCNC(=O)c1ccccc1`, the Activity entry in the series with RAW264.7 was “Non-Toxic”.

As to `Nc1ccccc1NC(=O)CCCCCNc1ccccc1`, the IC50 in series [1] stood at 400 nM; at Histone deacetylase 1, 1200 nM; at Histone deacetylase 2 it was 1300 nM.

On to `Nc1ccccc1NC(=O)c1ccc(CNC(=O)OCc2cccnc2)cc1` [ENTINOSTAT], for which the Activity entry in the series on RAW264.7 is “Non-Toxic”.

Take `C[C@@H](Nc1ccccc1)c1ccc(C(=O)Nc2ccccc2N)cc1`: the half-inhibitory concentration (IC50) is 5000 nM in [1], 1300 nM on Histone deacetylase 1 and 4200 nM at Histone deacetylase 2. The outcome in series [2], in series [3], in series [4], in series [5] and in series [6] was Active. Further, the Activity entry in the series on RAW264.7 is reported as “Non-Toxic”.

In the case of `CC(Nc1ccccc1)c1ccc(C(=O)Nc2ccccc2N)cc1` (stereo not drawn), the 50% inhibitory concentration (IC50) in [1] worked out at 8500 nM; at Histone deacetylase 1 it was 2300 nM; on Histone deacetylase 2, 7000 nM. The result in series [7], in series [8], in series [9] and in series [11] was Active. Besides, the results for the Ratio IC50 in the series listed under Homo sapiens [10] and in the series filed under Homo sapiens [12] were 1.2 and 3.7, respectively. Besides, the Activity result in the series on RAW264.7 is recorded as “Non-Toxic”.

As to `Nc1ccccc1NC(=O)c1ccc(CNc2ccccc2)cc1`, the values for the IC50 (in [1]; on Histone deacetylase 1; at Histone deacetylase 2) were 600 nM, 1000 nM and 1400 nM, respectively.

As for `CN(Cc1ccc(C(=O)Nc2ccccc2N)cc1)c1ccccc1`, the 50% inhibitory concentration (IC50) in series [1] stood at 2800 nM; at Histone deacetylase 1, 1000 nM; on Histone deacetylase 2 it was 500 nM.

With `Nc1cc(F)ccc1NC(=O)/C=C/c1cnn(C/C=C/c2ccccc2)c1`, the result in [13], in series [14], in [15], in [16] and in series [17] was inactive. For the same compound, the Activity result in the series on RAW264.7 was “Non-Toxic”.

In the case of `Nc1ccccc1NC(=O)CCCCCC(=O)c1ccccc1`, the half-maximal inhibitory concentration (IC50) stood at 1200 nM in [1], 1900 nM at Histone deacetylase 1 and 3700 nM on Histone deacetylase 2.

Regarding `C[C@H](Nc1ccccc1)c1ccc(C(=O)Nc2ccccc2N)cc1`, the IC50 in series [1] is 11000 nM; at Histone deacetylase 1, 2400 nM; at Histone deacetylase 2 it was 8300 nM. Further, the Activity result in the series on RAW264.7 was “Non-Toxic”.

`Nc1ccccc1NC(=O)c1ccc(C(=O)Nc2ccccc2)cc1`: the IC50 in series [1] came out at 16000 nM; on Histone deacetylase 1, 3000 nM; on Histone deacetylase 2, 5400 nM. For the same compound, the values for the Ratio IC50 in the series filed under Homo sapiens [10] and in the series listed under Homo sapiens [12] were 3 and 5.3, respectively.

By IC50 is commonly meant the midpoint of a concentration-inhibition curve.

These data come from ChEMBL document CHEMBL4351000, “Inhibitory selectivity among class I HDACs has a major impact on inflammatory gene expression in macrophages” (Eur J Med Chem, 2019).
